From ChEMBL document CHEMBL4406875, “Design, synthesis and biological evaluation of amino acids-oleanolic acid conjugates as influenza virus inhibitors” (Bioorg Med Chem, 2019)
Active and inactive are the calls of the source. No cut-off for these calls is given here.

Assays:
Influenza A virus [1] = test: Antiviral activity against Influenza A virus A/WSN/33(H1N1) infected in MDCK cells assessed as inhibition of virus-induced cytopathic effect at 100 uM measured after 45 hrs by CellTiter-Glo luminescence assay; format: functional, organism-based; conditions: A/WSN/1933(H1N1)
Method in brief: (§1)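 Single-concentration screen at 100 μM in MDCK cells infected with A/WSN/33 under the same conditions: 1% FBS DMEM with 1 μg/mL trypsin, MOI 0.1, 45 h. Cytopathic effect was read by CellTiter-Glo luminescence against a DMSO negative control, from triplicate experiments.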

MDCK = test: Cytotoxicity against dog MDCK cells assessed as cell viability measured at 100 uM after 45 hrs by Celltiter-Glo luminescence assay; format: cell-based, Canis lupus familiaris
Method in brief: (§2)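 Viability screen of uninfected MDCK cells at 100 μM compound, read by CellTiter-Glo luminescence with DMSO as negative control; triplicate experiments.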

[2] = Cytotoxicity against dog MDCK cells assessed as cell viability measured at 100 uM after 45 hrs by Celltiter-Glo luminescence assay relative to control; format: cell-based, Canis lupus familiaris; conditions: read-out: Activity; method in brief: as §2
Influenza A virus [3] = test: Antiviral activity against Influenza A virus A/WSN/33(H1N1) infected in MDCK cells assessed as inhibition of virus-induced cytopathic effect measured after 45 hrs by CellTiter-Glo luminescence assay; format: functional, organism-based; conditions: A/WSN/1933(H1N1)
Method in brief: (§3)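 MDCK cells (5,000/well) were seeded one day before infection. Infection medium was high-glucose DMEM with 1% FBS and trypsin (1 μg/mL). Compounds were added at various concentrations and cells infected at MOI 0.1. After 45 h, viability was read by CellTiter-Glo luminescence. IC50 was taken from dose-response curves, as the mean of duplicate samples from three independent experiments.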

Influenza A virus [4] = test: Antiviral activity against Influenza A virus A/WSN/33(H1N1) infected in MDCK cells assessed as inhibition of virus-induced cytopathic effect at 100 uM measured after 45 hrs by CellTiter-Glo luminescence assay relative to control; format: functional; conditions: A/WSN/1933(H1N1); method in brief: as §1
Influenza A virus H3N2 = test: Antiviral activity against Influenza A virus A/Texas/50/2012(H3N2) infected in MDCK cells inhibition of virus-induced cytopathic effect measured after 45 hrs by CellTiter-Glo luminescence assay; format: functional, organism-based; method in brief: as §3
[5] = Cytotoxicity against dog MDCK cells assessed as cell viability measured after 45 hrs by Celltiter-Glo luminescence assay; format: cell-based, Canis lupus familiaris
Method in brief: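 Non-infected MDCK cells were exposed to compound dilutions and viability was read by CellTiter-Glo luminescence. CC50 is the concentration reducing viability of uninfected cells by 50%, given as the mean of duplicate samples from three independent experiments.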

[6] = biological target: Hemagglutinin (Influenza A virus) (UniProt B4URE7); test: Inhibition of Influenza A virus HA-mediated chicken erythrocytes aggregation incubated for 30 mins
Method in brief: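 Compound was 2-fold serially diluted in saline from 100 to 1.56 μM and mixed with an equal volume of influenza virus (2 HA units). Chicken red blood cells (1% v/v in saline) were then added. After 30 min at room temperature, erythrocyte aggregation was scored by eye. An anti-HA monoclonal antibody served as positive control.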

Sequence of Hemagglutinin (Influenza A virus) (B4URE7 as listed by the source): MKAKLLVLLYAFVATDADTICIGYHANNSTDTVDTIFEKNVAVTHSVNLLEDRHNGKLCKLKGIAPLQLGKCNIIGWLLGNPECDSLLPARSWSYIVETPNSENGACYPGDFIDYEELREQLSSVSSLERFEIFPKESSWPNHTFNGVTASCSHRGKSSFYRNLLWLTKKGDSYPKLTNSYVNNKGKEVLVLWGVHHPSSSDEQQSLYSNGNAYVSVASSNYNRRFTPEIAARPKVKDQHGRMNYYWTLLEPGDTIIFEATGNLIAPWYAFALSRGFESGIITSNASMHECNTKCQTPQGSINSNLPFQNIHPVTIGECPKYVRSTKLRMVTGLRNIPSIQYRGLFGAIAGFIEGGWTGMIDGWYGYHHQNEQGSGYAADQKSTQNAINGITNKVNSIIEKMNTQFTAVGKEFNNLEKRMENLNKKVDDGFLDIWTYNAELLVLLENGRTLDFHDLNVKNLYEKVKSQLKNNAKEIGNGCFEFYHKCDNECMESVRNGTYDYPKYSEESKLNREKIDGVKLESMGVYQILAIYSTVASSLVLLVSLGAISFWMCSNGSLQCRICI

Row | SMILES | inhibition (Influenza A virus [1]) | Activity (MDCK) | other results
1 | CC1(C)CC[C@]2(C(=O)O)CC[C@]3(C)C(=CC[C@@H]4[C@@]5(C)CC[C@H](O)C(C)(C)[C@@H]5CC[C@]43C)[C@@H]2C1 | Active |  | 
2 | COC(=O)CC[C@H](NC(=O)[C@]12CCC(C)(C)C[C@H]1C1=CC[C@@H]3[C@@]4(C)CC[C@H](O)C(C)(C)[C@@H]4CC[C@@]3(C)[C@]1(C)CC2)C(=O)OC | Active | Toxic | 
3 | COC(=O)[C@H](CCCNC(=N)N)NC(=O)[C@]12CCC(C)(C)C[C@H]1C1=CC[C@@H]3[C@@]4(C)CC[C@H](O)C(C)(C)[C@@H]4CC[C@@]3(C)[C@]1(C)CC2 | Active | Toxic | 
4 | CSCC[C@H](NC(=O)[C@]12CCC(C)(C)C[C@H]1C1=CC[C@@H]3[C@@]4(C)CC[C@H](O)C(C)(C)[C@@H]4CC[C@@]3(C)[C@]1(C)CC2)C(=O)O | Active | Toxic | 
5 | C[C@H](NC(=O)[C@]12CCC(C)(C)C[C@H]1C1=CC[C@@H]3[C@@]4(C)CC[C@H](O)C(C)(C)[C@@H]4CC[C@@]3(C)[C@]1(C)CC2)C(=O)O | Active | Toxic | 
6 | C[C@@H](O)[C@H](NC(=O)[C@]12CCC(C)(C)C[C@H]1C1=CC[C@@H]3[C@@]4(C)CC[C@H](O)C(C)(C)[C@@H]4CC[C@@]3(C)[C@]1(C)CC2)C(=O)O | Active | Toxic | 
7 | COC(=O)[C@H](Cc1ccc(O)cc1)NC(=O)[C@]12CCC(C)(C)C[C@H]1C1=CC[C@@H]3[C@@]4(C)CC[C@H](O)C(C)(C)[C@@H]4CC[C@@]3(C)[C@]1(C)CC2 | Active | Toxic | 
8 | COC(=O)[C@@H]1CCCN1C(=O)[C@]12CCC(C)(C)C[C@H]1C1=CC[C@@H]3[C@@]4(C)CC[C@H](O)C(C)(C)[C@@H]4CC[C@@]3(C)[C@]1(C)CC2 | Active | Toxic | 
9 | CC[C@H](C)[C@H](NC(=O)[C@]12CCC(C)(C)C[C@H]1C1=CC[C@@H]3[C@@]4(C)CC[C@H](O)C(C)(C)[C@@H]4CC[C@@]3(C)[C@]1(C)CC2)C(=O)OC | Active | Toxic | 
10 | COC(=O)[C@H](C)NC(=O)[C@]12CCC(C)(C)C[C@H]1C1=CC[C@@H]3[C@@]4(C)CC[C@H](O)C(C)(C)[C@@H]4CC[C@@]3(C)[C@]1(C)CC2 | Active | Toxic | 
11 | CC1(C)CC[C@]2(C(=O)N[C@@H](Cc3ccccc3)C(=O)O)CC[C@]3(C)C(=CC[C@@H]4[C@@]5(C)CC[C@H](O)C(C)(C)[C@@H]5CC[C@]43C)[C@@H]2C1 | Active | Toxic | 
12 | CC1(C)CC[C@]2(C(=O)N[C@@H](Cc3c[nH]c4ccccc34)C(=O)O)CC[C@]3(C)C(=CC[C@@H]4[C@@]5(C)CC[C@H](O)C(C)(C)[C@@H]5CC[C@]43C)[C@@H]2C1 | Active | Toxic | 
13 | COC(=O)[C@H](CC(C)C)NC(=O)[C@]12CCC(C)(C)C[C@H]1C1=CC[C@@H]3[C@@]4(C)CC[C@H](O)C(C)(C)[C@@H]4CC[C@@]3(C)[C@]1(C)CC2 | Active | Toxic | 
14 | COC(=O)[C@@H](NC(=O)[C@]12CCC(C)(C)C[C@H]1C1=CC[C@@H]3[C@@]4(C)CC[C@H](O)C(C)(C)[C@@H]4CC[C@@]3(C)[C@]1(C)CC2)C(C)C | Active | Toxic | 
15 | CC1(C)CC[C@]2(C(=O)N[C@@H](Cc3c[nH]cn3)C(=O)O)CC[C@]3(C)C(=CC[C@@H]4[C@@]5(C)CC[C@H](O)C(C)(C)[C@@H]5CC[C@]43C)[C@@H]2C1 | Active | Toxic | 
16 | CC1(C)CC[C@]2(C(=O)N[C@@H](CCC(=O)O)C(=O)O)CC[C@]3(C)C(=CC[C@@H]4[C@@]5(C)CC[C@H](O)C(C)(C)[C@@H]5CC[C@]43C)[C@@H]2C1 | Active | Toxic | 
17 | COC(=O)CNC(=O)[C@]12CCC(C)(C)C[C@H]1C1=CC[C@@H]3[C@@]4(C)CC[C@H](O)C(C)(C)[C@@H]4CC[C@@]3(C)[C@]1(C)CC2 | Active | Toxic | 

Row | SMILES | inhibition (Influenza A virus [1]) | Activity (MDCK) | other results
18 | CC[C@H](C)[C@H](NC(=O)[C@]12CCC(C)(C)C[C@H]1C1=CC[C@@H]3[C@@]4(C)CC[C@H](O)C(C)(C)[C@@H]4CC[C@@]3(C)[C@]1(C)CC2)C(=O)O | Active | Toxic | 
19 | COC(=O)[C@H](CCSC)NC(=O)[C@]12CCC(C)(C)C[C@H]1C1=CC[C@@H]3[C@@]4(C)CC[C@H](O)C(C)(C)[C@@H]4CC[C@@]3(C)[C@]1(C)CC2 | Active | Toxic | 
20 | CC1(C)CC[C@]2(C(=O)N[C@@H](CC(=O)O)C(=O)O)CC[C@]3(C)C(=CC[C@@H]4[C@@]5(C)CC[C@H](O)C(C)(C)[C@@H]5CC[C@]43C)[C@@H]2C1 | Active | Toxic | 
21 | COC(=O)C[C@H](NC(=O)[C@]12CCC(C)(C)C[C@H]1C1=CC[C@@H]3[C@@]4(C)CC[C@H](O)C(C)(C)[C@@H]4CC[C@@]3(C)[C@]1(C)CC2)C(=O)OC | Active | Toxic | 
22 | COC(=O)[C@H](Cc1c[nH]c2ccccc12)NC(=O)[C@]12CCC(C)(C)C[C@H]1C1=CC[C@@H]3[C@@]4(C)CC[C@H](O)C(C)(C)[C@@H]4CC[C@@]3(C)[C@]1(C)CC2 | Active | Toxic | 
23 | COC(=O)[C@H](CO)NC(=O)[C@]12CCC(C)(C)C[C@H]1C1=CC[C@@H]3[C@@]4(C)CC[C@H](O)C(C)(C)[C@@H]4CC[C@@]3(C)[C@]1(C)CC2 | Active | Toxic | 
24 | CC1(C)CC[C@]2(C(=O)N[C@@H](CCCNC(=N)N)C(=O)O)CC[C@]3(C)C(=CC[C@@H]4[C@@]5(C)CC[C@H](O)C(C)(C)[C@@H]5CC[C@]43C)[C@@H]2C1 | Active | Toxic | viability at 45 h, 100 µM [2]: 75%; IC50 (Influenza A virus [3]): 6.64 µM; inhibition at 100 µM (Influenza A virus [4]): 75%; IC50 (Influenza A virus H3N2): 14.1 µM; CC50 at 45 h [5]: > 100 µM; inhibition [6]: Dose-dependent effect
25 | CC(C)[C@H](NC(=O)[C@]12CCC(C)(C)C[C@H]1C1=CC[C@@H]3[C@@]4(C)CC[C@H](O)C(C)(C)[C@@H]4CC[C@@]3(C)[C@]1(C)CC2)C(=O)O | Active | Toxic | 
26 | CC(C)C[C@H](NC(=O)[C@]12CCC(C)(C)C[C@H]1C1=CC[C@@H]3[C@@]4(C)CC[C@H](O)C(C)(C)[C@@H]4CC[C@@]3(C)[C@]1(C)CC2)C(=O)O | Active | Toxic | 
27 | COC(=O)[C@H](Cc1ccccc1)NC(=O)[C@]12CCC(C)(C)C[C@H]1C1=CC[C@@H]3[C@@]4(C)CC[C@H](O)C(C)(C)[C@@H]4CC[C@@]3(C)[C@]1(C)CC2 | Active | Toxic | 
28 | CC1(C)CC[C@]2(C(=O)NCC(=O)O)CC[C@]3(C)C(=CC[C@@H]4[C@@]5(C)CC[C@H](O)C(C)(C)[C@@H]5CC[C@]43C)[C@@H]2C1 | Active | Toxic | 
29 | CC1(C)CC[C@]2(C(=O)N[C@@H](Cc3ccc(O)cc3)C(=O)O)CC[C@]3(C)C(=CC[C@@H]4[C@@]5(C)CC[C@H](O)C(C)(C)[C@@H]5CC[C@]43C)[C@@H]2C1 | Active | Toxic | 
30 | COC(=O)[C@@H](NC(=O)[C@]12CCC(C)(C)C[C@H]1C1=CC[C@@H]3[C@@]4(C)CC[C@H](O)C(C)(C)[C@@H]4CC[C@@]3(C)[C@]1(C)CC2)[C@@H](C)O | Active | Toxic | 
31 | CC1(C)CC[C@]2(C(=O)N3CCC[C@H]3C(=O)O)CC[C@]3(C)C(=CC[C@@H]4[C@@]5(C)CC[C@H](O)C(C)(C)[C@@H]5CC[C@]43C)[C@@H]2C1 | Active | Toxic | 
32 | CCOC(=O)C1=C[C@@H](OC(CC)CC)[C@H](NC(C)=O)[C@@H](N)C1 [OSELTAMIVIR PHOSPHATE] |  |  | IC50 (Influenza A virus H3N2): > 100 µM; CC50 at 45 h [5]: > 100 µM
33 | CC1(C)CC[C@]2(C(=O)N[C@@H](CO)C(=O)O)CC[C@]3(C)C(=CC[C@@H]4[C@@]5(C)CC[C@H](O)C(C)(C)[C@@H]5CC[C@]43C)[C@@H]2C1 | Active | Toxic | 
34 | COC(=O)[C@H](Cc1c[nH]cn1)NC(=O)[C@]12CCC(C)(C)C[C@H]1C1=CC[C@@H]3[C@@]4(C)CC[C@H](O)C(C)(C)[C@@H]4CC[C@@]3(C)[C@]1(C)CC2 | Active | Toxic | 
